Measured values taken from ChEMBL document CHEMBL2163301, “Substrates for efficient fluorometric screening employing the NAD-dependent sirtuin 5 lysine deacylase (KDAC) enzyme” (J Med Chem, 2012).
Structures can show the parent of a compound that is named as a salt. Activity calls are given as the source filed them. The rule behind the calls is not given here. *1 amine or outer side, *2 acyl side, *3 side chain or, on linkers, in order; H or OH if unused. Where a SMILES comes first, the peptide text is derived from it. The star is where a group is joined. AMC = Cc1cc(=O)oc2cc(N*)ccc12; Suc = O=C(CCC(=O)[*:2])[*:1]; Tfa = O=C(C(F)(F)F)*

What was measured:
[1] = target: T1, NAD-dependent protein lipoamidase sirtuin-4, mitochondrial (Homo sapiens) (UniProt Q9Y6E7); assay: Activity of recombinant human SIRT4 assessed as deacylation of compound at 50 uM after 1 hr by trypsin developer-based fluorescence assay
T1 sequence (whole entry): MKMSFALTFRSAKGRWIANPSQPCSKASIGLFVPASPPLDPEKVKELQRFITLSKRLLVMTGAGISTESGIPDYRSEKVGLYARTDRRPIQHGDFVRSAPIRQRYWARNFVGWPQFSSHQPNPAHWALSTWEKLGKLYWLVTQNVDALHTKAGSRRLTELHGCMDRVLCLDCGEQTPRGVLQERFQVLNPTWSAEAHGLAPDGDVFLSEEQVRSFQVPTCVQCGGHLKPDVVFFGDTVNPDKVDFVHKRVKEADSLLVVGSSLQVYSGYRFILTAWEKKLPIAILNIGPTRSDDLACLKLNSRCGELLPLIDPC
Method in brief: (§1)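 Recombinant sirtuin at 1 μg per 50 μL reaction, with SIRT1-GST fusion as the SIRT1 source. Fluorogenic substrate and NAD incubated in Tris-Cl buffer pH 8.0 with BSA (1 mg/mL) for 1 h at 37 °C. Developer with nicotinamide (2 mM) and trypsin (0.4 mg/mL) added, 15–30 min at room temperature. Fluorescence read at ex 360/em 460 nm and normalized to no-enzyme wells. At least two experiments in duplicate.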

[2] = target: T2, NAD-dependent protein deacetylase sirtuin-1 (Homo sapiens) (UniProt Q96EB6); assay: Activity of human truncated SIRT1-GST fusion protein at 50 uM after 1 hr by trypsin developer-based fluorescence assay
T2 sequence (whole entry): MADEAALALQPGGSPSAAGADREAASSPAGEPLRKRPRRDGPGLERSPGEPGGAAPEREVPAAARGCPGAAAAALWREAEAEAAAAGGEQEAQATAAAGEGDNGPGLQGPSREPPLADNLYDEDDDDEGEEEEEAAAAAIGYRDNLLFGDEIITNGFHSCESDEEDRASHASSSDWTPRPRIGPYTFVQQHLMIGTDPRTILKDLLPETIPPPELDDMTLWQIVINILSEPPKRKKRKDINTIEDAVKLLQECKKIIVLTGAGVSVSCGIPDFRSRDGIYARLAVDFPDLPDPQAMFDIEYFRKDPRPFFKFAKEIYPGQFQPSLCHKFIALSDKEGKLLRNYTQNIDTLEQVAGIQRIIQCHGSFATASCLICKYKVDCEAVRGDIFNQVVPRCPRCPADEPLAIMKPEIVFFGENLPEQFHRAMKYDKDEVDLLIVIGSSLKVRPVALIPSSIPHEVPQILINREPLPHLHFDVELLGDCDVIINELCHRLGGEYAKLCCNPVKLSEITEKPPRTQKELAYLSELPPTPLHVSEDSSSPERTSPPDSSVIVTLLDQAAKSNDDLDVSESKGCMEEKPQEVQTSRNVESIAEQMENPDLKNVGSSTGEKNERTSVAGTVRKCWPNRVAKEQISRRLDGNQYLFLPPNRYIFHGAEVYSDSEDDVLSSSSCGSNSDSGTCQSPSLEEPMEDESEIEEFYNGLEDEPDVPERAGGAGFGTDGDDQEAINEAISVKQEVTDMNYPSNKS
Method in brief: (§2)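 Acetylated substrates were each treated with commercial full-length His-tagged SIRT1 or truncated SIRT1-GST fusion, with NAD, in Tris-Cl pH 8.0 buffer containing BSA. End point: 1 h at 37 °C, then nicotinamide (2 mM)/trypsin (0.4 mg/mL) developer for 15–30 min at room temperature. Fluorescence read at ex 360/em 460 nm against no-enzyme control wells.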

[3] = target: T3, NAD-dependent protein deacetylase sirtuin-2 (Homo sapiens) (UniProt Q8IXJ6); assay: Activity of human SIRT2 assessed as deacylation of compound at 50 uM after 1 hr by trypsin developer-based fluorescence assay; method in brief: as §1
T3 sequence (whole entry): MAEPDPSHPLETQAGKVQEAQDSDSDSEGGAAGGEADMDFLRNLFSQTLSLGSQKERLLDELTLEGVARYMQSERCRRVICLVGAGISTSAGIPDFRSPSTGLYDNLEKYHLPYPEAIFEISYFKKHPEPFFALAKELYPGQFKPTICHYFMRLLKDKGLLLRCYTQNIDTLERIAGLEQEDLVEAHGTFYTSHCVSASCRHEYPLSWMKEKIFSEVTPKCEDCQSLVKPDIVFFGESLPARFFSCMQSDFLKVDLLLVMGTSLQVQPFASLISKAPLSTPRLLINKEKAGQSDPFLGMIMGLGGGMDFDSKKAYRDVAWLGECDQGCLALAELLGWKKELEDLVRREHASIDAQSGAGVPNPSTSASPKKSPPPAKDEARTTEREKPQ

[4] = target: NAD-dependent protein deacylase sirtuin-6 (Homo sapiens) (UniProt Q8N6T7); assay: Activity of human SIRT6 assessed as deacylation of compound at 50 uM after 1 hr by trypsin developer-based fluorescence assay; method in brief: as §1
Sequence of NAD-dependent protein deacylase sirtuin-6 (Homo sapiens) (Q8N6T7 whole entry): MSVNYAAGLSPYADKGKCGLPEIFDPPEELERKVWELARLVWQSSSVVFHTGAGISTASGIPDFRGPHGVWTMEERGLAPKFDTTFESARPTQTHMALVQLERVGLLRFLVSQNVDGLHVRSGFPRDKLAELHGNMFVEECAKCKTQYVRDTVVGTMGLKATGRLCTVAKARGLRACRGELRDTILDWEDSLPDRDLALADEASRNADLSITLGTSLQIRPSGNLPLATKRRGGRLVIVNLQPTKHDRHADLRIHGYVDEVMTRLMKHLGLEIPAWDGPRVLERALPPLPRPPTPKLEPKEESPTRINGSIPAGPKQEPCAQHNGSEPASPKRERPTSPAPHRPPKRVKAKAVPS

[5] = target: T4, NAD-dependent protein deacetylase sirtuin-7 (Homo sapiens) (UniProt Q9NRC8); assay: Activity of recombinant human SIRT7 assessed as deacylation of compound at 50 uM after 1 hr by trypsin developer-based fluorescence assay; method in brief: as §1
T4 sequence (whole entry): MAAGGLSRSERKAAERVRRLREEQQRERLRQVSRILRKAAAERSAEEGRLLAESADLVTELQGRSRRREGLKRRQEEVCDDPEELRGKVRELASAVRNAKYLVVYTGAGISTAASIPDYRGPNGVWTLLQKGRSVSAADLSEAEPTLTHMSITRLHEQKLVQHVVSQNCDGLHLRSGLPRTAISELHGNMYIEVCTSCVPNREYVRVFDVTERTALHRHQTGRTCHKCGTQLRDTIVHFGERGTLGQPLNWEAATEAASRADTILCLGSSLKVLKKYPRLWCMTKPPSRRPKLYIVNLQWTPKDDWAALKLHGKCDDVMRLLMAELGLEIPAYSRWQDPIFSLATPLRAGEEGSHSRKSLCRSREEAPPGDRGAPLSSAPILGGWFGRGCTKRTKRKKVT

[6] = target: T2, NAD-dependent protein deacetylase sirtuin-1 (Homo sapiens); assay: Activity of human full length SIRT1 enzyme at 50 uM after 1 hr by trypsin developer-based fluorescence assay; method in brief: as §2
[7] = target: T2, NAD-dependent protein deacetylase sirtuin-1 (Homo sapiens); assay: Activity of human SIRT1 assessed as deacylation of compound at 50 uM after 1 hr by trypsin developer-based fluorescence assay; method in brief: as §1
[8] = target: T5, NAD-dependent protein deacetylase sirtuin-3, mitochondrial (Homo sapiens) (UniProt Q9NTG7); assay: Activity of human SIRT3 assessed as deacylation of compound at 50 uM after 1 hr by trypsin developer-based fluorescence assay; method in brief: as §1
T5 sequence (whole entry): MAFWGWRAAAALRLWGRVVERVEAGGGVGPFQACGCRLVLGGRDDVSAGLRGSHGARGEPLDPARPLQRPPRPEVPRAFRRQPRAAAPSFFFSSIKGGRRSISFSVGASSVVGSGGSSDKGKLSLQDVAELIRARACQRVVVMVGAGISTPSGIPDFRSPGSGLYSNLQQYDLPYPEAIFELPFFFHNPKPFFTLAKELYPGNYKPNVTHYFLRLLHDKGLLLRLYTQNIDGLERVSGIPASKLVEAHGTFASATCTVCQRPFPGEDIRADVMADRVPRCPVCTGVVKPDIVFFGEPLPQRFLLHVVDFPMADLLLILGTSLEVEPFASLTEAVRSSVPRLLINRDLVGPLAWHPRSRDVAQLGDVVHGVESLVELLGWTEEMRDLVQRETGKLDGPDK

[9] = target: NAD-dependent protein deacylase sirtuin-5, mitochondrial (Homo sapiens) (UniProt Q9NXA8); assay: Activity of human SIRT5 assessed as deacylation of compound at 50 uM after 1 hr by trypsin developer-based fluorescence assay; method in brief: as §1
Sequence of NAD-dependent protein deacylase sirtuin-5, mitochondrial (Homo sapiens) (Q9NXA8 37-310 limits assumed): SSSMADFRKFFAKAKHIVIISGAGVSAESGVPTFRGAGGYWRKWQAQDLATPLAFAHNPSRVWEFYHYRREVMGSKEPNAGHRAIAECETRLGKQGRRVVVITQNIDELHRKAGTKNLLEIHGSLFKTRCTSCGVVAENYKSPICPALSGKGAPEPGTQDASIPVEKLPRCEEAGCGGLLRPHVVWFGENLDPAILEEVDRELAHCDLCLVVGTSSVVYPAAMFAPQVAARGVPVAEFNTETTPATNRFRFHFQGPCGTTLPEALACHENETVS

[10] = target: T2, NAD-dependent protein deacetylase sirtuin-1 (Homo sapiens); assay: Activity of human SIRT1 assessed as decrotonylation of compound at 50 uM after 1 hr by trypsin developer-based fluorescence assay; method in brief: as §1
[11] = target: T3, NAD-dependent protein deacetylase sirtuin-2 (Homo sapiens); assay: Activity of human SIRT2 assessed as decrotonylation of compound at 50 uM after 1 hr by trypsin developer-based fluorescence assay; method in brief: as §1
[12] = target: NAD-dependent protein deacylase sirtuin-5, mitochondrial (Homo sapiens) (UniProt Q9NXA8); assay: Activity of human SIRT5 assessed as decrotonylation of compound at 50 uM after 1 hr by trypsin developer-based fluorescence assay; method in brief: as §1
[13] = target: T5, NAD-dependent protein deacetylase sirtuin-3, mitochondrial (Homo sapiens); assay: Activity of human SIRT3 assessed as decrotonylation of compound at 50 uM after 1 hr by trypsin developer-based fluorescence assay; method in brief: as §1
[14] = target: NAD-dependent protein deacylase sirtuin-6 (Homo sapiens) (UniProt Q8N6T7); assay: Activity of human SIRT6 assessed as decrotonylation of compound at 50 uM after 1 hr by trypsin developer-based fluorescence assay; method in brief: as §1
[15] = test system: CC(=O)N[C@@H](CCCCNC(=O)CCC(=O)O)C(=O)Nc1ccc2c(C)cc(=O)oc2c1; assay: (§3) Activity of human SIRT5 assessed as desuccinylation of compound after 1 hr by Michaelis-Menten plot analysis
Method in brief: (§4)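 Recombinant human SIRT5 with fluorogenic succinyllysine-AMC substrate and NAD in Tris-Cl buffer pH 8.0 containing BSA, with in situ AMC release by Lys-C or trypsin developer. Fluorescence (ex 360/em 460 nm) read every 30 s for at least 30 min at 25 °C to give initial rates over a substrate concentration series. Km and Vmax from Michaelis-Menten fit; kcat from AMC standard curve and supplier enzyme concentration.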

[16] = test system: CC(=O)N[C@@H](CC(C)C)C(=O)NCC(=O)N[C@@H](CCCCNC(=O)CCC(=O)O)C(=O)Nc1ccc2c(C)cc(=O)oc2c1; assay: as §3; method in brief: as §4
[17] = test system: CC(=O)N[C@@H](CCCCNC(=O)CCC(=O)O)C(=O)Nc1ccc2c(C)cc(=O)oc2c1; assay: (§5) Ratio of Kcat to Km for human SIRT5 assessed as desuccinylation of compound after 1 hr by Michaelis-Menten plot analysis; method in brief: as §4
[18] = test system: CC(=O)N[C@@H](CC(C)C)C(=O)NCC(=O)N[C@@H](CCCCNC(=O)CCC(=O)O)C(=O)Nc1ccc2c(C)cc(=O)oc2c1; assay: as §5; method in brief: as §4

Sequence of NAD-dependent protein deacylase sirtuin-5, mitochondrial (Homo sapiens), Q9NXA8 (Q9NXA8 whole entry): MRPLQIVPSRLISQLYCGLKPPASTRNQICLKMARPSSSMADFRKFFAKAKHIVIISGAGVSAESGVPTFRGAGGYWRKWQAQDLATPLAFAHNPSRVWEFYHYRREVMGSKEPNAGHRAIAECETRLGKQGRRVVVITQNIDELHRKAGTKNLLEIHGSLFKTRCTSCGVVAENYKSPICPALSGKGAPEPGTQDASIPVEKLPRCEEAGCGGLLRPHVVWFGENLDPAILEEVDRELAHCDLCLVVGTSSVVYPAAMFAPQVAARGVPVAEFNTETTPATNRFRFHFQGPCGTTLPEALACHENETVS

Molecule	Activity [1]	Activity [2]	Activity [3]	Activity [4]	Activity [5]	Activity [6]	Activity [7]	Activity [8]	Activity [9]	further results
C/C=C/C(=O)NCCCC[C@H](NC(=O)CNC(=O)[C@H](CC(C)C)NC(C)=O)C(=O)Nc1ccc2c(C)cc(=O)oc2c1										Activity [10]: inactive; Activity [11]: inactive; Activity [12]: inactive; Activity [13]: inactive; Activity [14]: inactive
NAD-dependent protein deacylase sirtuin-5, mitochondrial (Homo sapiens), Q9NXA8										Km [15]: 84 µM; Vmax [15]: 5.6 ×10⁻⁴ µM/s; kcat [15]: 9 ×10⁻³ /s; Km [16]: 33 µM; Vmax [16]: 1.9 nM/s; kcat [16]: 3 ×10⁻² /s; kcat/Km [17]: 1.1 ×10² /s/M; kcat/Km [18]: 9.2 ×10² /s/M
CC(=O)N[C@@H](CC(C)C)C(=O)NCC(=O)N[C@@H](CCCCNC(=O)CCC(=O)O)C(=O)Nc1ccc2c(C)cc(=O)oc2c1 (Ac-Leu-Gly-Lys(Suc)-{AMC})	inactive			inactive	inactive				Active	
CC(=O)NCCCC[C@H](NC(=O)CNC(=O)[C@H](CC(C)C)NC(C)=O)C(=O)Nc1ccc2c(C)cc(=O)oc2c1 (Ac-Leu-Gly-Lys(Ac)-{AMC})	inactive	inactive	Active	inactive	inactive	inactive	Active	Active	inactive	
CC(=O)NCCCC[C@H](NC(C)=O)C(=O)Nc1ccc2c(C)cc(=O)oc2c1	inactive	inactive	Active	inactive	inactive	inactive	Active	Active	inactive	
CC(=O)NCCCC[C@H](NC(=O)[C@H](CCCCN)NC(=O)[C@@H]1CCCN1C(=O)[C@H](CCC(N)=O)NC(C)=O)C(=O)Nc1ccc2c(C)cc(=O)oc2c1 (Ac-QPKK(Ac)-{AMC})	inactive	inactive	Active	inactive	inactive	inactive	Active	Active	inactive	
CC(=O)N[C@@H](CC(C)C)C(=O)NCC(=O)N[C@@H](CCCCNC(=O)C(F)(F)F)C(=O)Nc1ccc2c(C)cc(=O)oc2c1 (Ac-Leu-Gly-Lys(Tfa)-{AMC})										Activity [10]: Active; Activity [11]: inactive; Activity [12]: inactive; Activity [13]: inactive; Activity [14]: inactive

The next lines start with results.

Activity [1]	Activity [2]	Activity [3]	Activity [4]	Activity [5]	Activity [6]	Activity [7]	Activity [8]	Activity [9]	Molecule	further results
inactive	Active	Active	inactive	inactive	Active	Active	Active	inactive	CC(=O)NCCCC[C@H](NC(=O)[C@H](CCCNC(=N)N)NC(=O)[C@H](C)NC(=O)[C@@H](NC(C)=O)[C@H](C)O)C(=O)Nc1ccc2c(C)cc(=O)oc2c1	
inactive	inactive	Active	inactive	inactive	inactive	Active	Active	inactive	CC(=O)NCCCC[C@H](NC(=O)[C@H](CCCCNC(C)=O)NC(=O)[C@H](Cc1cnc[nH]1)NC(=O)[C@H](CCCNC(=N)N)NC(C)=O)C(=O)Nc1ccc2c(C)cc(=O)oc2c1 (Ac-RHK(Ac)K(Ac)-{AMC})	
inactive	inactive	Active	inactive	inactive	inactive	Active	Active	inactive	CC(=O)NCCCC[C@H](NC(=O)[C@H](CCCCN)NC(=O)[C@H](Cc1cnc[nH]1)NC(=O)[C@H](CCCNC(=N)N)NC(C)=O)C(=O)Nc1ccc2c(C)cc(=O)oc2c1 (Ac-RHKK(Ac)-{AMC})	
